Experimental data reported in ChEMBL document CHEMBL4808183, “Betulonic Acid Derivatives Interfering with Human Coronavirus 229E Replication via the nsp15 Endoribonuclease” (J Med Chem, 2021).
Activity calls are given as the source filed them. No cut-off for these calls is given here.

Key:
[1] = (§1) Antiviral activity against Human coronavirus 229E infected in human embryonic lung fibroblast cells assessed as reduction in virus-induced cytopathic effect incubated for 5 days by MTS cell viability assay; assay type: functional, cell-based; settings: 120 h
Method in brief: (§2)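 Confluent HEL cell cultures given serial compound dilutions together with HCoV-229E at MOI 100 and held 5 days at 35 °C. Virus-induced CPE was scored by microscopy. MTS reagent was then added and absorbance at 490 nm read 24 h later. EC50 was taken from the MTS or microscopic read-out and CC50 from MTS. SI = CC50/EC50, both by MTS. Mean ± SEM of three independent experiments.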

[2] = Antiviral activity against Human coronavirus 229E infected in human embryonic lung fibroblast cells assessed as reduction in virus-induced cytopathic effect incubated for 5 days by microscopy; assay type: functional, cell-based; settings: 120 h; method in brief: as §2
[3] = Cytotoxicity against mock-infected human embryonic lung fibroblast cells incubated for 5 days by MTS assay; assay type: cell-based; settings: time 5 day; method in brief: as §2
[4] = as §1, with “Selectivity index, ratio of CC50 for cytotoxicity against mock-infected human embryonic lung fibroblast cells incubated for 5 days by MTS assay to EC50 for antiviral” for “Antiviral”; assay type: toxicity, cell-based; settings: time 5 day, read-out: Ratio CC50/EC50; method in brief: as §2
[5] = tested on: Human immunodeficiency virus; experiment: Antiviral activity against HIV; assay type: functional, organism-based
[6] = tested on: Herpes simplex virus unknown type; experiment: Antiviral activity against Herpes simplex virus; assay type: functional
Vaccinia virus = experiment: Antiviral activity against Vaccinia virus; assay type: functional, organism-based; settings: Orthopoxvirus vaccinia
Human adenovirus 2 = experiment: Antiviral activity against Adenovirus; assay type: functional
[7] = tested on: Vesicular stomatitis virus; experiment: Antiviral activity against Vesicular stomatitis virus; assay type: functional, organism-based
Coxsackievirus B4 = experiment: Antiviral activity against Coxsackie B4 virus; assay type: functional, organism-based
[8] = tested on: Respiratory syncytial virus; experiment: Antiviral activity against Respiratory syncytial virus; assay type: functional, organism-based
Human respirovirus 3 = experiment: Antiviral activity against Parainfluenza-3 virus; assay type: functional, organism-based
Reovirus sp. = experiment: Antiviral activity against Reovirus-1; assay type: functional, organism-based
Sindbis virus = experiment: Antiviral activity against Sindbis virus; assay type: functional, organism-based
Punta Toro virus = experiment: Antiviral activity against Punta Toro virus; assay type: functional, organism-based
Yellow fever virus = experiment: Antiviral activity against Yellow fever virus; assay type: functional, organism-based
Influenza A virus = experiment: Antiviral activity against Influenza virus; assay type: functional

Row | Compound | EC50 [1] [µM] | EC50 [2] [µM] | CC50 at 120 h [3] [µM] | selectivity ratio at 120 h [4] | Activity [5] | Activity [6] | Activity (Vaccinia virus) | Activity (Human adenovirus 2) | Activity [7] | Activity (Coxsackievirus B4) | Activity [8] | Activity (Human respirovirus 3) | Activity (Reovirus sp.) | Activity (Sindbis virus) | Activity (Punta Toro virus) | Activity (Yellow fever virus) | Activity (Influenza A virus)
1 | C=C(C)[C@@H]1CC[C@]2(C(=O)O)CC[C@]3(C)[C@H](CC[C@@H]4[C@@]5(C)Cc6nnn(Cc7ccco7)c6C(C)(C)[C@@H]5CC[C@]43C)[C@@H]12 | 2.6 | 1.1 | 20 | 8 | inactive | inactive | inactive | inactive | inactive | inactive | inactive | inactive | inactive | inactive | inactive | inactive | inactive
2 | C=C(C)[C@@H]1CC[C@]2(C(=O)O)CC[C@]3(C)[C@H](CC[C@@H]4[C@@]5(C)Cc6nnn(CCO)c6C(C)(C)[C@@H]5CC[C@]43C)[C@@H]12 | 3.3 | 2.2 | 4.9 | 1.5 | inactive | inactive | inactive | inactive | inactive | inactive | inactive | inactive | inactive | inactive | inactive | inactive | inactive
3 | C=C(C)[C@@H]1CC[C@]2(C(=O)O)CC[C@]3(C)[C@H](CC[C@@H]4[C@@]5(C)Cc6nnn(Cc7cc(OC)cc(OC)c7)c6C(C)(C)[C@@H]5CC[C@]43C)[C@@H]12 | 2.4 | 1.6 | 17 | 7 | inactive | inactive | inactive | inactive | inactive | inactive | inactive | inactive | inactive | inactive | inactive | inactive | inactive
4 | C=C(C)[C@@H]1CC[C@]2(C(=O)O)CC[C@]3(C)[C@H](CC[C@@H]4[C@@]5(C)Cc6nnn(Cc7cc(OC)c(OC)c(OC)c7)c6C(C)(C)[C@@H]5CC[C@]43C)[C@@H]12 | 1.9 | 1.6 | 10 | 5 | inactive | inactive | inactive | inactive | inactive | inactive | inactive | inactive | inactive | inactive | inactive | inactive | inactive
5 | C=C(C)[C@@H]1CC[C@]2(C(=O)O)CC[C@]3(C)[C@H](CC[C@@H]4[C@@]5(C)Cc6nnn(Cc7ccccc7)c6C(C)(C)[C@@H]5CC[C@]43C)[C@@H]12 | 0.85 | 0.71 | 12 | 14 | inactive | inactive | inactive | inactive | inactive | inactive | inactive | inactive | inactive | inactive | inactive | inactive | inactive
6 | C=C(C)[C@@H]1CC[C@]2(C(=O)O)CC[C@]3(C)[C@H](CC[C@@H]4[C@@]5(C)CCC(=O)C(C)(C)[C@@H]5CC[C@]43C)[C@@H]12 [BETUNOLIC ACID] | > 100 | > 100 | > 100 | – | – | – | – | – | – | – | – | – | – | – | – | – | –
7 | C=C(C)[C@@H]1CC[C@]2(C(=O)O)CC[C@]3(C)[C@H](CC[C@@H]4[C@@]5(C)Cc6nnn(Cc7ccc(N(C)C)cc7)c6C(C)(C)[C@@H]5CC[C@]43C)[C@@H]12 | 0.54 | 0.51 | 16 | 31 | inactive | inactive | inactive | inactive | inactive | inactive | inactive | inactive | inactive | inactive | inactive | inactive | inactive
8 | C=C(C)[C@@H]1CC[C@]2(C(=O)O)CC[C@]3(C)[C@H](CC[C@@H]4[C@@]5(C)Cc6nnn([C@H](C)c7ccccc7)c6C(C)(C)[C@@H]5CC[C@]43C)[C@@H]12 | 1.1 | 0.67 | > 100 | > 91 | inactive | inactive | inactive | inactive | inactive | inactive | inactive | inactive | inactive | inactive | inactive | inactive | inactive
9 | C=C(C)[C@@H]1CC[C@]2(C(=O)O)CC[C@]3(C)[C@H](CC[C@@H]4[C@@]5(C)Cc6nnn(Cc7ccc(F)cc7)c6C(C)(C)[C@@H]5CC[C@]43C)[C@@H]12 | 2.2 | 0.88 | 9.3 | 4 | inactive | inactive | inactive | inactive | inactive | inactive | inactive | inactive | inactive | inactive | inactive | inactive | inactive
10 | C=C(C)[C@@H]1CC[C@]2(C(=O)O)CC[C@]3(C)[C@H](CC[C@@H]4[C@@]5(C)Cc6nnn(Cc7ccc(C(F)(F)F)cc7)c6C(C)(C)[C@@H]5CC[C@]43C)[C@@H]12 | 4.8 | 3.6 | ≥ 47 | > 10 | inactive | inactive | inactive | inactive | inactive | inactive | inactive | inactive | inactive | inactive | inactive | inactive | inactive
11 | C=C(C)[C@@H]1CC[C@]2(CO)CC[C@]3(C)[C@H](CC[C@@H]4[C@@]5(C)CC[C@H](O)C(C)(C)[C@@H]5CC[C@]43C)[C@@H]12 [BETULIN] | > 100 | 11 | 7.6 | – | – | – | – | – | – | – | – | – | – | – | – | – | –
12 | CC(C)[C@@H]1CC[C@]2(C)CC[C@]3(C)[C@H](CC[C@@H]4[C@@]5(C)Cc6nnn([C@@H](C)c7ccccc7)c6C(C)(C)[C@@H]5CC[C@]43C)[C@@H]12 | – | – | – | – | inactive | inactive | inactive | inactive | inactive | inactive | inactive | inactive | inactive | inactive | inactive | inactive | inactive
13 | C=C(C)[C@@H]1CC[C@]2(C(=O)O)CC[C@]3(C)[C@H](CC[C@@H]4[C@@]5(C)Cc6nnn(CCCCCCC)c6C(C)(C)[C@@H]5CC[C@]43C)[C@@H]12 | 2 | 1.1 | 16 | 8 | inactive | inactive | inactive | inactive | inactive | inactive | inactive | inactive | inactive | inactive | inactive | inactive | inactive
14 | C=C(C)[C@@H]1CC[C@]2(C(=O)O)CC[C@]3(C)[C@H](CC[C@@H]4[C@@]5(C)Cc6nnn(CC7CCCCC7)c6C(C)(C)[C@@H]5CC[C@]43C)[C@@H]12 | 13 | 14 | 79 | – | inactive | inactive | inactive | inactive | inactive | inactive | inactive | inactive | inactive | inactive | inactive | inactive | inactive
